In brackets after ≈: the same amount, converted by molar mass. Activity calls are given as the source filed them. The calls are words filed in the database; no cut-off is given here.
Experiments:
Cell membrane [1] = assay: Induction of cell membrane permeability Staphylococcus epidermidis clinical isolate 23 assessed as residual polarized cells at 0.4 ug/ml by Texas Red-H/FITC-H staining based flow cytometry (reference value: 69.6%); assay type: subcellular; conditions: dose 0.4 µg/ml
Summary of the method: (§1)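 Membrane potential read by flow cytometry. Bacteria were stained with DiOC2, then exposed to the agent; red fluorescence marks polarized cells and green marks depolarized cells. CCCP served as the positive control and daptomycin as the depolarizing reference at 0.4 μg/mL. Test concentrations were 0.8, 1.6 and 3.125 μg/mL, with a 15 min exposure.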

Cell membrane [2] = assay: Induction of cell membrane permeability Staphylococcus epidermidis clinical isolate 23 assessed as depolarized cells at 0.4 ug/ml by Texas Red-H/FITC-H staining based flow cytometry (reference value: 2.7%); assay type: subcellular; conditions: dose 0.4 µg/ml; summary of the method: as §1
Cell membrane [3] = assay: Induction of cell membrane permeability Staphylococcus epidermidis clinical isolate 23 assessed as depolarized cells by Texas Red-H/FITC-H staining based flow cytometry (reference value: 2.7%); assay type: subcellular; summary of the method: as §1
Cell membrane [4] = assay: Induction of cell membrane permeability Staphylococcus epidermidis clinical isolate 23 assessed as residual polarized cells by Texas Red-H/FITC-H staining based flow cytometry (reference value: 69.6%); assay type: subcellular; summary of the method: as §1
[5] = Selectivity index, ratio of IC50 for cytotoxicity against human BJ cells to MIC for antibacterial activity against multidrug resistant Staphylococcus epidermidis clinical isolates; assay type: toxicity, cell-based; conditions: read-out: Selectivity Index
Summary of the method: (§2)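 SI is IC50 divided by the mean MIC across clinical multidrug-resistant S. epidermidis isolates (81 strains). IC50 came from an MTT assay after 24 h treatment of H9c2 cardiomyocytes or BJ skin fibroblasts, n = 3. MIC was measured by broth microdilution.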

[6] = test system: Staphylococcus epidermidis; assay: Antibiofilm activity against Staphylococcus epidermidis clinical isolates assessed as eradication of existing biofilms measured after 24 hrs by confocal laser scanning microscopy analysis; assay type: functional
[7] = test system: Staphylococcus epidermidis; assay: Antibiofilm activity against Staphylococcus epidermidis clinical isolates assessed as inhibition of biofilm formation measured after 24 hrs by confocal laser scanning microscopy analysis; assay type: functional
[8] = Selectivity index, ratio of IC50 for cytotoxicity against rat H9c2 cells to MIC for antibacterial activity against multidrug resistant Staphylococcus epidermidis clinical isolates; assay type: toxicity, cell-based; conditions: read-out: Selectivity Index; summary of the method: as §2
[9] = Selectivity index, ratio of IC50 for rat H9c2 cells to IC50 for human BJ cells; assay type: toxicity; conditions: H9c2 cells and BJ cells, read-out: Ratio IC50
Acinetobacter baumannii = assay: Antibacterial activity against Acinetobacter baumannii ATCC 19606 assessed as inhibition of bacterial growth by broth microdilution method; assay type: functional
Escherichia coli = assay: Antibacterial activity against Escherichia coli ATCC 25922 assessed as inhibition of bacterial growth by broth microdilution method; assay type: functional
Pseudomonas aeruginosa = assay: Antibacterial activity against Pseudomonas aeruginosa ATCC 27853 assessed as inhibition of bacterial growth by broth microdilution method; assay type: functional
[10] = test system: Staphylococcus epidermidis; assay: Antibacterial activity against multidrug-resistant and biofilm producer Staphylococcus epidermidis ATCC 35984 assessed as inhibition of bacterial growth by broth microdilution method; assay type: functional
Summary of the method: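 Preliminary MIC screen by broth microdilution against three reference strains (methicillin-susceptible, multidrug-resistant/biofilm-producing S. epidermidis, and biofilm-producing S. aureus); MIC reported in μg/mL.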

Cell membrane [11] = assay: Induction of cell membrane permeability Staphylococcus epidermidis clinical isolate 23 assessed as residual polarized cells at 1.6 ug/ml by Texas Red-H/FITC-H staining based flow cytometry (reference value: 69.6%); assay type: subcellular; conditions: dose 1.6 µg/ml
Summary of the method: (§3)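 Cells stained with DiOC2, then exposed to test agent (0.8, 1.6, 3.125 μg/mL tested); CCCP positive control, daptomycin 0.4 μg/mL reference depolarizer, DiOC2-only negative control. Membrane potential read by flow cytometry as red (polarized) versus green (depolarized) cell populations; depolarization assessed within 15 min.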

Cell membrane [12] = assay: Induction of cell membrane permeability Staphylococcus epidermidis clinical isolate 23 assessed as depolarized cells at 1.6 ug/ml by Texas Red-H/FITC-H staining based flow cytometry (reference value: 2.7%); assay type: subcellular; conditions: dose 1.6 µg/ml; summary of the method: as §3
Cell membrane [13] = assay: Induction of cell membrane permeability Staphylococcus epidermidis clinical isolate 23 assessed as residual polarized cells at 0.8 ug/ml by Texas Red-H/FITC-H staining based flow cytometry (reference value: 69.6%); assay type: subcellular; conditions: dose 0.8 µg/ml
Summary of the method: (§4)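 Clinical S. epidermidis no. 23 cells were first stained with DiOC2, then treated with compound. Membrane potential was read by flow cytometry within 15 min: red marks polarized cells, green marks depolarized cells. Controls were DiOC2-only cells (negative), CCCP (positive), and daptomycin at 0.4 μg/mL as a depolarizing reference.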

Cell membrane [14] = assay: Induction of cell membrane permeability Staphylococcus epidermidis clinical isolate 23 assessed as depolarized cells at 0.8 ug/ml by Texas Red-H/FITC-H staining based flow cytometry (reference value: 2.7%); assay type: subcellular; conditions: dose 0.8 µg/ml; summary of the method: as §4
[15] = test system: Staphylococcus epidermidis; assay: Bacteriostatic activity Staphylococcus epidermidis clinical isolate 44 at 0.4 to 25 ug/ml measured upto 1000 mins by broth microdilution method; assay type: functional, organism-based; conditions: dose 0.4-25 µg/ml
Cell membrane [16] = assay: Induction of cell membrane permeability Staphylococcus epidermidis clinical isolate 23 assessed as depolarized cells at 3.125 ug/ml by Texas Red-H/FITC-H staining based flow cytometry (reference value: 2.7%); assay type: subcellular; conditions: dose 3.125 µg/ml; summary of the method: as §4
[17] = test system: Staphylococcus epidermidis; assay: Antibiofilm activity against Staphylococcus epidermidis clinical isolate 25 assessed as inhibition of biofilm formation measured after 24 hrs by confocal laser scanning microscopy analysis; assay type: functional
Summary of the method: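 Clinical S. epidermidis strain no. 25 biofilm exposed to compound for 24 h, stained with FilmTracer SYPRO Ruby biofilm matrix stain, and imaged by confocal microscopy. Untreated compact biofilm served as control.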

Structure (SMILES): CCCCCCCCCC(=O)N[C@@H](Cc1c[nH]c2ccccc12)C(=O)N[C@H](CC(N)=O)C(=O)N[C@@H](CC(=O)O)C(=O)N[C@@H]1C(=O)NCC(=O)N[C@@H](CCCN)C(=O)N[C@@H](CC(=O)O)C(=O)N[C@H](C)C(=O)N[C@@H](CC(=O)O)C(=O)NCC(=O)N[C@H](CO)C(=O)N[C@@H]([C@H](C)CC(=O)O)C(=O)N[C@@H](CC(=O)c2ccccc2N)C(=O)O[C@@H]1C
- Activity (Cell membrane [1]): 1.3%
- Activity (Cell membrane [2]): 7.2%

Structure (SMILES): N#CC(C#N)=NNc1cccc(Cl)c1
- Activity (Cell membrane [3]): 73.4%
- Activity (Cell membrane [4]): 0.1%

Structure (SMILES): O=S(=O)(NC1CCN(CCC(Oc2ccc(C(F)(F)F)cc2)c2ccccc2)CC1)c1cccc(Cl)c1 (racemic)
- selectivity ratio [5]: 0.4
- MBEC90 [6]: >=125 ug ml-1
- MBIC90 [7]: >=125 ug ml-1
- selectivity ratio [8]: 0.7
- selectivity ratio [9]: 2

Structure (SMILES): O=S(=O)(NC1CCN(CCC(Oc2ccc(C(F)(F)F)cc2)c2cccs2)CC1)c1cccc(Cl)c1 (racemic)
- selectivity ratio [5]: 1
- MBEC90 [6]: >=125 ug ml-1
- MBIC90 [7]: >=125 ug ml-1
- selectivity ratio [8]: 2.8
- selectivity ratio [9]: 2

Structure (SMILES): O=S(=O)(NC1CCN(CCC(Oc2cccc(C(F)(F)F)c2)c2ccccc2)CC1)c1cccc(Cl)c1 (racemic)
- MIC (Acinetobacter baumannii): ≥ 25 µg/mL
- MIC (Escherichia coli): ≥ 25 µg/mL
- MIC (Pseudomonas aeruginosa): ≥ 25 µg/mL

Structure (SMILES): O=S(=O)(NC1CCN(CCC(Oc2ccc(C(F)(F)F)cc2)c2cccs2)CC1)c1cccc(C(F)(F)F)c1 (racemic)
- MIC [10]: 0.2 µg/mL (≈ 0.337 µM)

Structure (SMILES): O=C(Nc1cccc(Cl)c1)NC1CCN(CCC(Oc2ccc(C(F)(F)F)cc2)c2cccs2)CC1 (racemic)
- MIC (Acinetobacter baumannii): > 50 µg/mL
- selectivity ratio [5]: 7.5
- Activity (Cell membrane [11]): 1.9%
- MBEC90 [6]: 31.25 µg/mL
- Activity (Cell membrane [12]): 72.4%
- Activity (Cell membrane [13]): 43.5%
- MIC (Escherichia coli): > 50 µg/mL
- MBIC90 [7]: 31.25 µg/mL
- Activity (Cell membrane [14]): 34.7%
- Activity [15]: Active
- selectivity ratio [8]: 15.3
- Activity (Cell membrane [16]): 55.2%
- selectivity ratio [9]: 2
- MIC (Pseudomonas aeruginosa): > 50 µg/mL
- MBIC [17]: 7.8 µg/mL

Structure (SMILES): O=S(=O)(NC1CCN(CCC(Oc2ccc(C(F)(F)F)cc2)c2cccs2)CC1)c1cccc(Br)c1 (racemic)
- MIC [10]: 0.4 µg/mL (≈ 0.663 µM)

Structure (SMILES): CC(=O)NC[C@H]1CN(c2ccc(N3CCOCC3)c(F)c2)C(=O)O1 [LINEZOLID]
- MBEC90 [6]: 50 µg/mL
- MBIC90 [7]: 50 µg/mL
- Activity [15]: Active
- selectivity ratio [8]: 7.3

Source: ChEMBL document CHEMBL5344467, “Improving Activity of New Arylurea Agents against Multidrug-Resistant and Biofilm-Producing Staphylococcus epidermidis” (ACS Med Chem Lett, 2024)
